The text below walks through data of ChEMBL document CHEMBL4184227, “Surrogating and redirection of pyrazolo[1,5-a]pyrimidin-7(4H)-one core, a novel class of potent and selective DPP-4 inhibitors” (Bioorg Med Chem, 2018).

Molecules are shown by their SMILES.

The target in series [1] is Dipeptidyl peptidase 8 (Homo sapiens, UniProt Q6V1X1). As to the kind of experiment: Inhibition of recombinant human DPP8 using H-Gly-Pro-AMC as substrate measured after 10 mins by fluorescence assay. The procedure, abridged: (§1)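 Recombinant human DPP-8 or DPP-9 in 100 mM Tris-HCl, 100 mM NaCl, pH 7.8 was combined with inhibitor and H-Gly-Pro-AMC substrate (303 final). The mixture was incubated at 37 °C for 10 min, then fluorescence was read at ex 380/em 460 nm; values are means of three experiments.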
Chain of Dipeptidyl peptidase 8 (Q6V1X1 whole entry): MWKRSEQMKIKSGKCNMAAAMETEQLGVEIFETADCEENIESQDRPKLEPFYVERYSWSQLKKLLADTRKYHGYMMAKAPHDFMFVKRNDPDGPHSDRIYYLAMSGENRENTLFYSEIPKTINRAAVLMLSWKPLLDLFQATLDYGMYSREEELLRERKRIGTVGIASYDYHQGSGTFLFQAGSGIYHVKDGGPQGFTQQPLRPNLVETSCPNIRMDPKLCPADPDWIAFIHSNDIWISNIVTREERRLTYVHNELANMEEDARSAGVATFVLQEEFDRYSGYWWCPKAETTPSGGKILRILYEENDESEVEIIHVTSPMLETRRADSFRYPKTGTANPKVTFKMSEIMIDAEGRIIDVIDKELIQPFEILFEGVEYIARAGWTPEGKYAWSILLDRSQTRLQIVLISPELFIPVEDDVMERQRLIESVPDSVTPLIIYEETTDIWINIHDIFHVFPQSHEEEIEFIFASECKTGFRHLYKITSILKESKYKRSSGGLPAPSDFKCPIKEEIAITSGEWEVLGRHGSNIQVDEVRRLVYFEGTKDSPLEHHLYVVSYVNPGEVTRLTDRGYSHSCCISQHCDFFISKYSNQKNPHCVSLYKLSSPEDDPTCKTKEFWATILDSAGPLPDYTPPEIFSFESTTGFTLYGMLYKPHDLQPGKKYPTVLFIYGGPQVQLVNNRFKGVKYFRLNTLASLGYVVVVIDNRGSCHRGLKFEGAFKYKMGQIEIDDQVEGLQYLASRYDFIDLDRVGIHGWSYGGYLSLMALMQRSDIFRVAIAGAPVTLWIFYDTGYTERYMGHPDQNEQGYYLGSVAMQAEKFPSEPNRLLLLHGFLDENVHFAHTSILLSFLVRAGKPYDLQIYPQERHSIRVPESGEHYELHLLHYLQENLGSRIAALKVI

Series [2] relates to HepG2. As to the kind of experiment: Cytotoxicity against human HepG2 cells assessed as reduction in cell viability at 100 uM after 48 hrs by MTT assay. It counts as cell-based. Conditions: hepg2, 48 h; call rule not given here. In outline: (§2)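 HepG2 cells in DMEM were exposed to compound in DMSO at 1–100 μM final, or DMSO alone as negative control, for 48 h. MTT (5 mg/ml, 20 µL) was then added for 6 h, the supernatant removed and the formazan dissolved in DMSO. Absorbance was read at 490 nm; viability is expressed versus control; mean ± SD, n=3.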
(Tetrazolium assays rely on reduction of a dye to a coloured formazan, in cell work by metabolically active cells.)

For series [3], the target named is Dipeptidyl peptidase 9 (Homo sapiens, UniProt Q86TI2). Put plainly: Inhibition of recombinant human DPP9 using H-Gly-Pro-AMC as substrate measured after 10 mins by fluorescence assay. The procedure, abridged:
as §1

Series [4] has as its system HepG2. As to the kind of experiment: Cytotoxicity against human HepG2 cells assessed as reduction in cell viability after 48 hrs by MTT assay. It counts as cell-based. Conditions: hepg2, 48 h. In outline:
as §2

For series [5], the species on record is Mus musculus. Put plainly: animal or person. The conditions noted are these: C57BL/6, ip, read-out: MED.
In series [6] the test system is Mus musculus. Put plainly: Antidiabetic activity in ip dosed C57BL/6 mouse as reduction in blood glucose level administered as single dose pretreated for 30 mins followed by dextrose-challenge measured up to 2 hrs by IPGTT. It counts as functional, organism-based. The procedure, abridged: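 Diabetic male mice (strain given as C57BL/6 and as BALB/c) received a single intraperitoneal dose of 1, 5 or 10 mg/kg, or saline as control, 30 min before an injected dextrose challenge (2 g/kg). Blood glucose was read at 0, 0.5, 1, 1.5 and 2 h, and glucose AUC was computed over 0–120 min; mean ± SD, n = 4.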

The nature of series [7]: Cytotoxicity against human HepG2 cells assessed as cell viability at 100 uM after 48 hrs by MTT assay relative to control. Format: cell-based. Conditions: read-out: Activity. The procedure, abridged: as §2

Chain of Dipeptidyl peptidase 9 (Q86TI2 whole entry): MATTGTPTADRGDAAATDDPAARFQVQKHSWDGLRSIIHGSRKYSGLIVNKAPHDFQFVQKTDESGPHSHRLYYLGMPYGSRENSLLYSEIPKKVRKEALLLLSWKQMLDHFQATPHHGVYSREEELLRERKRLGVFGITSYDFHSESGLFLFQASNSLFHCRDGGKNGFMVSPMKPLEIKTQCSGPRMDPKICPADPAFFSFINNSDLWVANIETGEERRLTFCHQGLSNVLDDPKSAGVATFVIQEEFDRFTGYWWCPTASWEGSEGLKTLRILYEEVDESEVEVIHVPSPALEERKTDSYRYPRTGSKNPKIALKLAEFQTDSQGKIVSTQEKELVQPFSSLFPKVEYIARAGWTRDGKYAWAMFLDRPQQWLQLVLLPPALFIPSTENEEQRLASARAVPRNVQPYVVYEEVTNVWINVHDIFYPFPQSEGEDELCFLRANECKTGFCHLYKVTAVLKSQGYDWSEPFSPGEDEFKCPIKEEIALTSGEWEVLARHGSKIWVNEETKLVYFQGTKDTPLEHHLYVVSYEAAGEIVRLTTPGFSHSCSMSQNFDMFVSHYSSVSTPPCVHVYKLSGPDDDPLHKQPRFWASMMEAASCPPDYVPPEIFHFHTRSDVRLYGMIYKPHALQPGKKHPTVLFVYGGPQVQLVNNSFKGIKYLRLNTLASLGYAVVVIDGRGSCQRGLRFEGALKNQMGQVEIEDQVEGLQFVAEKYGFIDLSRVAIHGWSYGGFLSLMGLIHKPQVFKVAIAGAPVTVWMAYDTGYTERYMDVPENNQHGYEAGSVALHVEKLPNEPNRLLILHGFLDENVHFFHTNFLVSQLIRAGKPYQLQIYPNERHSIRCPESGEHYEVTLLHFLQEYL

With `N#Cc1ccccc1Cc1c(Cl)nc2ccnn2c1N1CCC[C@@H](N)C1`, the IC50 in series [1] and in series [3] was over 100 µM in each case. The results for the Activity entry in series [2] and in series [4] were “Toxic” and “Dose-dependent effect”, respectively.
As to `O=c1cc(N2CCNCC2)n(Cc2ccccc2[N+](=O)[O-])c2ccnn12`, the IC50 in series [1] and in series [3] was over 100 µM each time.
For `N#Cc1ccccc1Cn1c(N2CCC[C@@H](N)C2)cc(=O)n2nccc12`, the IC50 in series [1] and in series [3] was over 100 µM each time.
Consider `Cc1ccc(Cn2c(N3CCC[C@@H](N)C3)cc(=O)n3nccc23)cc1`, for which the IC50 in series [1] and in series [3] was over 100 µM each time.
Regarding `Cc1ccc(Cn2c(N3CCNCC3)cc(=O)n3nccc23)cc1`, the IC50 in series [1] and in series [3] was over 100 µM throughout.
Take `N#Cc1ccccc1Cn1c(N2CCNCC2)cc(=O)n2nccc12`: the IC50 in series [1] and in series [3] was over 100 µM each time. Besides, the minimal effective dose in series [5] amounted to 1 mg/kg. The Activity result in series [6] and in series [4] was “Dose-dependent effect” throughout. Moreover, in series [7], the viability at 48 h, 100 µM was over 60%.
Regarding `O=c1cc(N2CCNCC2)n(Cc2ccccc2)c2ccnn12`, the IC50 in series [1] and in series [3] was over 100 µM throughout.
